Bioassay records: PubChem, several laboratories
HNF4A DNA FP – change in binding of human HNF4 alpha to DNA; P41235; HNF4a-FITC DNA binding, fluorescence polarization, 1 h; activity change, % at 10 µM; hit rate 0.3% among 360,000; in the data active means activity change above about 30%, passing the limit was not always enough
Target sequence (P41235 whole entry, looked up): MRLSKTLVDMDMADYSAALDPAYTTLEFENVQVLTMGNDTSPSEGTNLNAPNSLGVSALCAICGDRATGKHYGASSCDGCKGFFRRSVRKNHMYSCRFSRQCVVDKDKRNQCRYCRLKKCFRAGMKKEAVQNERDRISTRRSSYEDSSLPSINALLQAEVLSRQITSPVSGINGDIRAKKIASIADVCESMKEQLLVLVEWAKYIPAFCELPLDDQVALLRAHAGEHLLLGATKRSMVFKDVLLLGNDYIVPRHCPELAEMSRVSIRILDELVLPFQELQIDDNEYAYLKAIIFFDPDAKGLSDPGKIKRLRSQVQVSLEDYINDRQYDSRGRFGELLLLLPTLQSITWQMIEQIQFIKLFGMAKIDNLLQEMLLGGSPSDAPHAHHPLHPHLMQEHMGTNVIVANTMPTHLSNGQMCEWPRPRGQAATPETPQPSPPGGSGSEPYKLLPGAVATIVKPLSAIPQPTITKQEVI
TPT1 inh – inhibitors of Candida albicans tRNA 2'-phosphotransferase TPT1; inhibition, % at 5 µM; AID 1962; hit rate 0.81% among 300,000; recombinant caTPT1, FP RNA substrate dephosphorylation;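 active means inhibition above the mean of all tested compounds plus 3 SD, set per screening campaign, cut at about 24% in these data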;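 further: plate controls were DMSO alone for no effect and ferristatin control at 100 nM for full effect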
Myeloid diff MLP – promotes myeloid progenitor differentiation; ER-HoxA9 myeloid progenitors, lysozyme-GFP differentiation, flow cytometry; hit rate 1% among 360,000; calls only at 10 µM;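 active means normalized GFP-positive differentiation at or above the plate's own cutoff, the solvent-only control mean plus 3 SD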;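 further: cells exposed to compound for four days before flow analysis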
Rpn11 block – blocks the human proteasome subunit Rpn11 | O00487 | human 26S proteasome, Ub4-pepOG fluorescence polarization; 20S core pre-blocked with epoxomicin | hit rate 0.59% among 360,000 | inhibition, % at 20 µM;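 active means inhibition at 20 µM, scaled to each plate's controls, above about 33%, limit read from the data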
CSN deneddyl inh – inhibitors of human CSN-mediated cullin deneddylation. Purified CSN, SCF-Nedd8-OG deneddylation, fluorescence polarization. inhibition, % at 12.5 µM. hit rate 0.38% among 360,000. AID 651999;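 active means pattern-corrected inhibition above about 35%, with an unprinted fluorescence ratio check between 0.5 and 1.5, limit read from the data, passing the limit was not always enough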;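 further: 0% = enzyme with substrate and 100% = substrate without enzyme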
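Assay system: HEK293T-derived human Csn5 enzyme; quantity: 0.24 nM enzyme; medium: Tris/NaCl/DTT buffer, pH 7.5; also added: substrate SCFSkp2-Nedd8OG, 10 nM; doses: 12.5 µM compound; schedule: 90 min reaction at room temperature; signal: FP; read-out: % inhibition of substrate cleavage by Csn5; benchmarks: substrate-only high control, full reaction low control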
Rpn11 confirm – Rpn11 inhibition confirmation, single concentration. shares compounds with Rpn11 block. purified human 26S proteasome, Ub4-pepOG fluorescence polarization; proteasome pretreated with epoxomicin. inhibition, % at 20 µM. hit rate 29% among 1,900. AID 602318
MMP-2 counter – counter-screen for RPN11 inhibitors: inhibition of human MMP-2; shares compounds with Rpn11 block; hit rate 4% among 1,900; recombinant MMP-2, FRET peptide cleavage fluorescence; inhibition, % at 20 µM;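 further: human MMP-2 activated beforehand with APMA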
Thrombin inh – counter-screen for RPN11 inhibitors: inhibition of bovine thrombin; shares compounds with Rpn11 block; bovine thrombin cleavage of Ub4-pepOG, fluorescence polarization; inhibition, % at 20 µM; hit rate 13% among 1,900;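 active means mean inhibition at least 40% at 20 µM, or signal 3 deviations below plate average, so some actives read negative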;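 further: plate controls were thrombin with DMSO for no effect and buffer wells lacking thrombin for full effect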
Starred values were filed as active, the others as inactive; i = inactive; ? = inconclusive; / = no result given; + = active, no number; ! = not confirmed by another sample. The list is not random: actives were taken first. Their share in the collection is about 2.3%. Unless noted, no stated cut-off is given here; in the data, active means inhibition above about 40%; inactive means the rest.

SMILES | HNF4A DNA FP | TPT1 inh | Myeloid diff MLP | Rpn11 block | CSN deneddyl inh | Rpn11 confirm | MMP-2 counter | Thrombin inh
COc1ccc(C2C(C#N)=C(N)Oc3cc(C)n(Cc4ccco4)c(=O)c32)cc1 (stereo not drawn) | -5 | 7 | i | 46* | 13 | 23 | -23 | 6
O=C(NCCN1CCCCCC1)c1ccc(CS(=O)(=O)c2ccc(Br)cc2)o1 | 7 | -1 | i | 53* | 5 | 32 | 14 | 13
C[n+]1c(-c2ccccc2)cc2c(=Cc3ccccc3)c3ccccc3n21 | 3 | / | ? | 10 | 1 | / | / | /
COCCNC(=O)c1c(N)n(CCCn2ccnc2)c2nc3ccccc3nc12 | 3 | -2 | i | 40* | 0 | -18 | -17 | -15
Cc1ccc(CN2CCN(C/C(Cl)=C/c3ccccc3)CC2CCO)o1 (stereo not drawn) | -4 | -1 | i | -2 | 5 | / | / | /
CC1=Nc2ccc(C)cc2/C1=C/c1c(N)n2oc(C)cc2nc1=O | 19 | 16 | +! | 70* | 18 | 59* | -25 | 32
N#C/C(=C/c1ccc(OC(=O)c2ccc(Br)s2)cc1)c1nc2ccccc2[nH]1 | -9 | / | i | 32 | 23 | / | / | /
CCCCCCCC(=O)N/N=C/c1ccc([N+](=O)[O-])o1 | -3 | 4 | i | 1 | 8 | / | / | /
COc1ccc(-c2ccc3c(c2)O/C(=C\c2ccsc2)C3=O)cn1 | 22 | / | i | 39* | 11 | -1 | -11 | -16
COc1ccc(CN(C(=O)c2cc(=O)c3ccccc3o2)C2CCS(=O)(=O)C2)cc1OC (stereo not drawn) | 2 | -3 | i | 2 | 2 | / | / | /
CC(C)(C)OC(=O)NCCc1nnc(SCc2ccccc2)o1 | 5 | -2 | i | -3 | 1 | / | / | /
Nc1c(C(=O)NCCN2CCOCC2)c2nc3ccccc3nc2n1CCc1ccccc1 | 2 | 4 | ? | 32* | 11 | 5 | 8 | -7
CC(C)NC(=O)C1C(c2ccc(C(F)(F)F)cc2)=Nc2ccccc2N1C(=O)c1cccc(C(F)(F)F)c1 (stereo not drawn) | -1 | / | i | / | -4 | / | / | /
S=c1nc(Cc2ccc(Cl)cc2)[nH]c2ccccc12 | -1 | 1 | i | -4 | 0 | / | / | /
O=C(Nc1cc(C(F)(F)F)cc(C(F)(F)F)c1)[C@H]1O[C@@H](n2ccc(=O)[nH]c2=O)[C@H](O)[C@@H]1O | 5 | / | i | 7 | 1 | / | / | /
CCC(=O)N1CCc2cc(S(=O)(=O)N3CCc4ccccc4C3)ccc21 | 0 | -2 | i | 56* | 78* | 8 | 6 | 11
CSc1nc(N)nc(SCC(=O)CC(=O)OC(C)C)c1C#N | 3 | -1 | i | 78* | 9 | -3 | -22 | -17
O=C(Nc1ccccc1N1CCCCC1)c1ccccc1F | 2 | -5 | i | -18 | -8 | / | / | /
CN(Cc1cn(Cc2ccc(Cl)cc2)nn1)C1CN(Cc2cn(Cc3ccc(Cl)cc3)nn2)S(=O)(=O)C1 (stereo not drawn) | -1 | / | i | / | -5 | / | / | /
COC(=O)[C@@]12C[C@@H](CC(=O)N3CCC(c4ccccc4)CC3)C(=O)N(Cc3cccc4ccccc34)C1=CCC(C)(C)C2 | 2 | / | i | / | 2 | / | / | /
C[C@@H]1CN([C@H](C)CO)C(=O)c2cc(Br)cnc2O[C@@H]1CN(C)C(=O)Nc1ccccc1 | 3 | / | i | -3 | 1 | / | / | /
Cn1c(=O)[nH]c(=O)c2cc(C(=O)c3cc(F)ccc3O)cnc21 | 2 | 9 | i | 68* | 5 | 18 | -22 | 25
O=C(CCC(=O)Nc1ccccc1Cl)NNC(=O)c1ccco1 | -4 | 1 | i | 48* | -4 | -4 | 1 | -13
O=C(NC(=S)Nc1ccc2oc(=O)ccc2c1)c1cc2ccccc2o1 | -9 | 1 | i | 42* | 2 | 1 | 24 | 3
COc1cc(/C=C2\C(=O)NN(c3ccccc3)C2=O)ccc1OCC(N)=O | / | -4 | / | / | / | / | / | /
SMILES | HNF4A DNA FP | TPT1 inh | Myeloid diff MLP | Rpn11 block | CSN deneddyl inh | Rpn11 confirm | MMP-2 counter | Thrombin inh
CCCc1c(C)[nH]c2ccc(C(=O)O)cc2c1=S | -68 | / | i | 98* | 48* | 74* | 11 | -8
Cc1ccc(/C=C/C(=O)NCCc2cccc(Cl)c2)o1 | 2 | 3 | i | 12 | 1 | / | / | /
COc1ccccc1C1c2[nH]c3ccccc3c2C[C@H]2C(=O)N(C3CCN(Cc4ccccc4)CC3)CC(=O)N12 (stereo partly drawn) | 2 | 3 | i | 1 | 10 | / | / | /
COc1ccccc1CC1CC(=O)N(c2cccc(Cl)c2C)C1=O (stereo not drawn) | -1 | 4 | i | -4 | 2 | / | / | /
COc1cc(C(=O)Nc2ccc(NC(=O)c3ccccc3Cl)nc2)cc(OC)c1OC | -3 | -2 | i | -11 | 0 | / | / | /
CCCCCCCCN1C(=O)[C@H](CC(=O)NCc2cccc(C(F)(F)F)c2)C[C@@]2(C(=O)OCC)CCCC=C12 | 3 | / | i | / | -5 | / | / | /
C#CCOCCOCCOCCNc1nc(N2CCN(C(=O)CCCCCCCCCCNC(=O)[C@H](CCCCN)n3cc(C[C@@H](C)CC)nn3)CC2)nc(N2CCN(C(=O)CCCCCCCCCCNC(=O)[C@H](CCCCN)n3cc(C[C@@H](C)CC)nn3)CC2)n1 | 187 | -1 | + | 87* | 106* | 45* | -56 | 29
CCOc1ccc(C2/C(=C(\O)c3ccc4c(c3)OCCO4)C(=O)C(=O)N2CCN2CCOCC2)cc1OC (stereo not drawn) | 6 | / | i | 1 | 2 | / | / | /
CC(=O)N=c1c(C#N)cc2c(=O)n3ccccc3nc2n1Cc1ccccc1 | 15 | 4 | i | 56* | 30 | -22 | -37 | -18
Cc1nnc(SCc2nc3scc(-c4ccccc4)c3c(=O)[nH]2)s1 | 17 | 14 | i | 43* | 13 | 42* | -2 | 32
CC(C)(C)c1ccc(/C=N/N2C(=O)CSC2=S)cc1 | 3 | 7 | / | 48* | 6 | 18 | 38 | 14
CCC(C)Sc1cc(-c2nc3cc(C)ccn3c2NC2CCCCC2)ccc1OC (stereo not drawn) | 31 | / | + | 85* | 29 | 8 | -29 | 0
CCc1ccc(Nc2n[n+](-c3ccccc3)c(-c3ccc(OCc4ccccc4)cc3)s2)cc1 | -5 | -1 | i | 16 | 7 | / | / | /
CC1(C(=O)NS(=O)(=O)C2CC2)CCCN(C(=O)c2cccs2)C1 (stereo not drawn) | 3 | / | i | 0 | -4 | / | / | /
COc1cc(C(=O)Nc2nnc(-c3sccc3C)s2)cc(OC)c1OC | 7 | 1 | i | 174* | 59* | 31 | -52 | 64*
